Values belong to the compound of their own block, whether it stands above or below them.
Columns and labels:
[1] = biological target: T1, Kinesin-like protein KIF11 (Homo sapiens, UniProt P52732); assay: Inhibition of Eg5 by ATPase assay; type: functional
T1 sequence (P52732 whole entry): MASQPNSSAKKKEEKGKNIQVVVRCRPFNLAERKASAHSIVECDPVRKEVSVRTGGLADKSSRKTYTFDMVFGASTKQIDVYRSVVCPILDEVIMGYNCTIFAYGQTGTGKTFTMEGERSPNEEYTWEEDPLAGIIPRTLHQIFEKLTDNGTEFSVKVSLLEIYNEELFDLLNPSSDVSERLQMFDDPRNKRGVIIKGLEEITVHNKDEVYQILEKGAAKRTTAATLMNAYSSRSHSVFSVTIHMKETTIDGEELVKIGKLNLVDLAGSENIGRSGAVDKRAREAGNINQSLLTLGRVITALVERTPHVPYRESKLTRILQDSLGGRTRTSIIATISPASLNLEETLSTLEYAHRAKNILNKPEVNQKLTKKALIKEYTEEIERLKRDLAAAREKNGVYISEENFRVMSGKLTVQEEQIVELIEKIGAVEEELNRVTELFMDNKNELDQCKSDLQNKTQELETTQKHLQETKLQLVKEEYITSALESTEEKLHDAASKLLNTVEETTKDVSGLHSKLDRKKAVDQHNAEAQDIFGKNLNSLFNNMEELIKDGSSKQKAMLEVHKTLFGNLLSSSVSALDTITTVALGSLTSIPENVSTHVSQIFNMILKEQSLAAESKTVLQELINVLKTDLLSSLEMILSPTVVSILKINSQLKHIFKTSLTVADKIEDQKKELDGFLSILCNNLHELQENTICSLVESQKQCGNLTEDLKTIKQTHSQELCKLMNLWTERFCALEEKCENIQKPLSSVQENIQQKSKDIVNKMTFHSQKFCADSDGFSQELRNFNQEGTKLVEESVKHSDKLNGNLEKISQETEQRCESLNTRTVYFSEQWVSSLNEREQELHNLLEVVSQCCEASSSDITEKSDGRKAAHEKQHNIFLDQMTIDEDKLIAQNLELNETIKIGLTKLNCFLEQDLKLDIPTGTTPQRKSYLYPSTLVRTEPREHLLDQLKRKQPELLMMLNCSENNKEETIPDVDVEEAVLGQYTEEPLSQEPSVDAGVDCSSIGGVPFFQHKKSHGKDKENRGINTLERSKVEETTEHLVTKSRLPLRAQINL
Summary of the method: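 Eg5 motor-domain protein ATPase activity read with a Kinase-Glo luminescent ATP kit. IC50 taken from dose–response curves of triplicate data points. Values are means ± SD of three independent experiments.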

[2] = test system: A2780; assay: Antiproliferative activity against human A2780 cells; type: functional, cell-based
Summary of the method: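 A2780 ovarian carcinoma cells were exposed to compound for 72 h. IC50 derived from dose–response curves of triplicate data points, reported as the mean ± SD of three independent experiments.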

[3] = test system: P388; assay: Antiproliferative activity against mouse P388 cells; type: functional, cell-based
Summary of the method: (§1)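 Each tumour cell line in the panel was exposed to compound for 72 h, and IC50 was determined after that exposure.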

[4] = test system: A2780; assay: Antiproliferative activity against human A2780-TAXR cells; type: functional, cell-based; summary of the method: as §1
[5] = test system: A2780; assay: Cell cycle arrest in A2780 cells by accumulation at G2/M phase at 0.257 uM; type: functional, Homo sapiens
Summary of the method: (§2)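 A2780 cells were treated for 17 h at 0.257 or 0.328 µM, with nocodazole 0.1 µM as positive control and DMSO 0.08% as negative control. Cell-cycle profile (% G1, S, G2+M) and mitotic index (% cells in M phase) were quantified by flow cytometry.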

[6] = test system: PC-3; assay: Antiproliferative activity against human PC3 cells; type: functional, cell-based; summary of the method: as §1
[7] = test system: A2780; assay: Cell cycle arrest in A2780 cells by accumulation at S phase at 0.328 uM; type: functional, Homo sapiens; summary of the method: as §2
[8] = test system: A2780; assay: Cell cycle arrest in A2780 cells by accumulation at G2/M phase at 0.328 uM; type: functional, Homo sapiens; summary of the method: as §2
[9] = test system: A2780; assay: Cell cycle arrest in A2780 cells by accumulation at S phase at 0.257 uM; type: functional, Homo sapiens; summary of the method: as §2
[10] = test system: DU-145; assay: Antiproliferative activity against human Du145 cells; type: functional, cell-based; summary of the method: as §1
[11] = test system: A2780; assay: Cell cycle arrest in A2780 cells by accumulation at G1 phase at 0.328 uM; type: functional, Homo sapiens; summary of the method: as §2
[12] = test system: CCRF-CEM; assay: Antiproliferative activity against human CCRF-CEM cells; type: functional, cell-based; summary of the method: as §1
[13] = test system: MDA-MB-231; assay: Antiproliferative activity against human MDA-MB-231 cells; type: functional, cell-based; summary of the method: as §1
[14] = test system: M109; assay: Antiproliferative activity against mouse M109 cells; type: functional, cell-based; summary of the method: as §1
[15] = test system: NCI-H446; assay: Antiproliferative activity against human NCI-H446 cells; type: functional, cell-based; summary of the method: as §1
[16] = test system: MDA-MB-468; assay: Antiproliferative activity against human MDA-MB-468 cells; type: functional, cell-based; summary of the method: as §1
[17] = test system: SW-620; assay: Antiproliferative activity against human SW620 cells; type: functional, cell-based; summary of the method: as §1
[18] = test system: LNCaP; assay: Antiproliferative activity against human LNCaP cells; type: functional, cell-based; summary of the method: as §1
[19] = test system: A2780; assay: Mitotic index in A2780 cells at M phase at 0.257 uM; type: functional, Homo sapiens; summary of the method: as §2
[20] = test system: A2780; assay: Antiproliferative activity against human A2780S cells; type: functional, cell-based; summary of the method: as §1
[21] = test system: A2780; assay: Cell cycle arrest in A2780 cells by accumulation at G1 phase at 0.257 uM; type: functional, Homo sapiens; summary of the method: as §2
[22] = test system: A2780; assay: Mitotic index in A2780 cells at M phase at 0.328 uM; type: functional, Homo sapiens; summary of the method: as §2
[23] = test system: HCT-116; assay: Antiproliferative activity against human HCT116 cells; type: functional, cell-based; summary of the method: as §1
[24] = test system: SHP77; assay: Antiproliferative activity against human SHP77 cells; type: functional, cell-based; summary of the method: as §1
[25] = test system: A2780; assay: Cell cycle arrest in A2780 cells by accumulation at S phase at 0.1 uM; type: functional, Homo sapiens; summary of the method: as §2
[26] = test system: A2780; assay: Mitotic index in A2780 cells at M phase at 0.1 uM; type: functional, Homo sapiens; summary of the method: as §2
[27] = test system: A2780; assay: Cell cycle arrest in A2780 cells by accumulation at G1 phase at 0.1 uM; type: functional, Homo sapiens; summary of the method: as §2
[28] = test system: A2780; assay: Cell cycle arrest in A2780 cells by accumulation at G2/M phase at 0.1 uM; type: functional, Homo sapiens; summary of the method: as §2

- IC50 [1]: > 25000 nM
Compound: CNC(=O)N1Cc2c(ccc(C)c2C)C(c2ccccc2)C1 (stereo not given)

Compound: CCN1Cc2c(ccc(C)c2C)C(c2ccccc2)C1 (stereo not given)
- IC50 [2]: 5300 nM
- IC50 [1]: 25200 nM

- IC50 [1]: 13200 nM
Compound: Cc1ccc2c(c1C)CN(C(=O)N(C)C)CC2c1cccc(C(F)(F)F)c1 (stereo not given)

- IC50 [3]: 460 nM
- IC50 [4]: 215 nM
- IC50 [6]: 223 nM
- IC50 [2]: 234 nM
- IC50 [10]: 484 nM
- IC50 [12]: 282 nM
- IC50 [13]: 480 nM
- IC50 [15]: 360 nM
- IC50 [16]: 350 nM
- IC50 [17]: 466 nM
- IC50 [18]: 807 nM
- IC50 [20]: 267 nM
- IC50 [23]: 259 nM
Compound: Cc1ccc2c(c1C)CN(C(=O)N(C)C)C[C@@H]2c1cccc(O)c1
- Activity [5]: 73.2%
- Activity [7]: 5.9%
- Activity [8]: 84%
- Activity [9]: 11.8%
- Activity [11]: 3.1%
- IC50 [14]: 259 nM
- Activity [19]: 39.3%
- Activity [21]: 9.1%
- Activity [22]: 52.2%
- IC50 [24]: 261 nM

- IC50 [2]: 2420 nM
- IC50 [1]: 3060 nM
Compound: Cc1ccc2c(c1C)CN(CCCN)CC2c1ccccc1 (stereo not given)

- IC50 [1]: > 25000 nM
Compound: CCOC(=O)N1Cc2c(ccc(C)c2C)C(c2ccccc2)C1 (stereo not given)

- IC50 [2]: 3020 nM
- IC50 [1]: 3480 nM
Compound: Cc1ccc2c(c1C)CN(C(=O)N(C)C)CC2c1cccc(Cl)c1 (stereo not given)

Compound: Cc1ccc2c(c1C)CN(C(C)C)CC2c1ccccc1 (stereo not given)
- IC50 [2]: 6280 nM
- IC50 [1]: 11000 nM

- IC50 [2]: 2370 nM
- IC50 [1]: 4650 nM
Compound: Cc1ccc2c(c1C)CN(CCCCN)CC2c1ccccc1 (stereo not given)

Compound: COC(=O)Nc1nc2cc(C(=O)c3cccs3)ccc2[nH]1 [NOCODAZOLE]
- Activity [25]: 15.7%
- Activity [26]: 23.7%
- Activity [27]: 12%
- Activity [28]: 62.1%

- IC50 [1]: 14400 nM
Compound: COC(=O)N1Cc2c(ccc(C)c2C)C(c2ccccc2)C1 (stereo not given)

- IC50 [2]: 1860 nM
- IC50 [1]: 5360 nM
Compound: Cc1ccc2c(c1C)CN(CCCCN(C)C)CC2c1ccccc1 (stereo not given)

- IC50 [1]: > 25000 nM
Compound: Cc1ccc2c(c1C)CN(CCc1ccccc1)CC2c1ccccc1 (stereo not given)

- IC50 [1]: > 25000 nM
Compound: Cc1ccc2c(c1C)CN(CCn1cccc1)CC2c1ccccc1 (stereo not given)

- IC50 [1]: > 25000 nM
Compound: Cc1ccc2c(c1C)CN(S(C)(=O)=O)CC2c1ccccc1 (stereo not given)

- IC50 [2]: 363 nM
- IC50 [1]: 317 nM
Compound: CN(C)C(=O)N1Cc2cc(I)ccc2C(c2cccc(O)c2)C1 (stereo not given)

- IC50 [2]: 235 nM
- IC50 [1]: 639 nM
Compound: CN(C)C(=O)N1Cc2c(ccc3c2OCC3)C(c2cccc(O)c2)C1 (stereo not given)

- IC50 [1]: > 25000 nM
Compound: CN(C)C(=O)N1Cc2ccccc2C(c2cccc(O)c2)C1 (stereo not given)

- IC50 [1]: > 25000 nM
Compound: CN(C)C(=O)N1Cc2c(F)cccc2C(c2cccc(O)c2)C1 (stereo not given)

- IC50 [1]: > 25000 nM
Compound: CN(C)C(=O)N1Cc2c(Br)cccc2C(c2cccc(O)c2)C1 (stereo not given)

- IC50 [1]: > 25000 nM
Compound: Cc1ccc2c(c1C)CN(C(N)=O)CC2c1ccccc1 (stereo not given)

- IC50 [1]: > 25000 nM
Compound: CN(C)C(=O)N1Cc2cc(F)ccc2C(c2cccc(O)c2)C1 (stereo not given)
